Assay outcomes: PubChem, several laboratories
NR2E3 ag-1: agonists of human NR2E3 nuclear receptor; inhibition of corepressor binding, % at 3.98 µM; Q9Y5X4; AID 602229; 360,000 tested, 0.35% active; CHO-S Gal4-NCOR/VP16-NR2E3 two-hybrid, luciferase;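 active = inhibition above the mean of all tested compounds plus 3 SD, cut at about 70% in these data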;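 also: 0% = DMSO with NR2E3 transfected cells and 100% = cells lacking NR2E3 construct; higher means lower luciferase signal from less NR2E3 corepressor binding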
Target sequence (Q9Y5X4 whole entry, looked up, the tested form may be a part): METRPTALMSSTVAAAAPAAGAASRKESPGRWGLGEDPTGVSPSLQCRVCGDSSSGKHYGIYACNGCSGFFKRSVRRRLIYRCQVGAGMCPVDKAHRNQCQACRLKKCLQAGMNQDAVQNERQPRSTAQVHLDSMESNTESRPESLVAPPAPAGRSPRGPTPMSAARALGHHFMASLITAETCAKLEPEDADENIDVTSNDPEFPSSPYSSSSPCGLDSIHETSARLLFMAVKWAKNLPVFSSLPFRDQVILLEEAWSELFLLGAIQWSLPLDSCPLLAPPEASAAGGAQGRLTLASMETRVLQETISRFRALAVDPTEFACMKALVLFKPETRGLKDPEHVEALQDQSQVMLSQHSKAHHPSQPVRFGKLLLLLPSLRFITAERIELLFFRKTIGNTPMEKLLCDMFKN
Env fusion inh: blocks HIV Env-driven cell-cell fusion. HeLa-JRFL Env/CEM21 cell fusion, luciferase. inhibition, % at 12.3 µM. 360,000 tested, 1.1% active;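 active = mean replicate inhibition score of at least 50 and every replicate individually at or above 50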;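 also: 0% = plate neutral controls and 100% = maraviroc near 300 nM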
FXN GAA850 act: activators of GAA850 frataxin (FXN) promoter. HEK293 lucGAA850 FXN promoter luciferase reporter, 24 h; percent of 10 µM SAHA response. AID 540364. 360,000 tested, 0.56% active. activation, % at 6 µM;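 active = activation above the average of all compounds screened plus 3 SD, cutoff fixed separately per campaign, cut at about 7.5% in these data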;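 also: 0% = DMSO wells and 100% = 10 µM SAHA wells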
V-ATPase pH: yeast V-ATPase proton transport regulation by pHLuorin | 350,000 tested, 0.37% active | AID 504577 | response, % at 10 µM | S. cerevisiae, pHLuorin cytosolic pH fluorescence; in the data active = response mostly above about 7.3%, no sharp cut-off; inactive = mostly below about 5.4%; also: actives read high
GalR3 antagonist: antagonists of human GalR3; HEK293 GalR3-CNG cAMP membrane potential fluorescence; galR3 body fused to GalR1 C-terminus; O60755; inhibition, % at 3 µM; AID 651719; 360,000 tested, 0.44% active;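 active = inhibition above the screen-wide average plus 3 SD, cut at about 13% in these data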;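 also: forskolin and galanin both at EC90 stimulate the cells; cAMP rise reported by CNG channel membrane potential dye signal; 0% = forskolin plus galanin with DMSO and 100% = forskolin alone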
Target sequence (O60755 1-299 limits assumed): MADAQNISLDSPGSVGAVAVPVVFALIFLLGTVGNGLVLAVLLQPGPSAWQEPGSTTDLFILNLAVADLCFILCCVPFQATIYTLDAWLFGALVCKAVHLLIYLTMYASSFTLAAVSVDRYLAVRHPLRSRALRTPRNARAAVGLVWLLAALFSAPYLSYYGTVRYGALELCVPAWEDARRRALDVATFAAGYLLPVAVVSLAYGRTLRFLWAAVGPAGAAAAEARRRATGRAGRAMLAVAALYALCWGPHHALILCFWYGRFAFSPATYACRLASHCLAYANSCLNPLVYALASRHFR
NR2E3 ag-2: activates human photoreceptor nuclear receptor NR2E3; Q9Y5X4; GST-NR2E3/biotin-RetCOR TR-FRET, 1536-well; inhibition of corepressor binding, % at 4.78 µM; 320,000 tested, 0.12% active;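 active = percent inhibition above the cutoff of mean plus 3 SD of all tested compounds, set per screening campaign, cut at about 20% in these data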;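 also: 0% = DMSO wells and 100% = biotin wells as full block of FRET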
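System: GST-tagged NR2E3 plus biotinylated RetCOR corepressor; Amount: 1.35 nM GST-tagged NR2E3 final; Dosing: single nominal compound dose of 4.8 µM; Schedule: 5 h incubation at 4 °C; Technique: TR-FRET with europium anti-GST and streptavidin-D2, 340 nm excitation; Controls: biotin wells as high control, 0.6% DMSO wells as low control.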
* = called active by the depositor; x = no result shown; [ ] = remark or other dose. Only some compounds are listed: those with a hit (about 2.2% of all), similar ones and a draw of the others.

SMILES	NR2E3 ag-1	Env fusion inh	FXN GAA850 act	V-ATPase pH	GalR3 antagonist	NR2E3 ag-2
C[C@H](CO)N1C[C@H](C)[C@H](CN(C)C(=O)CCCN(C)C)OCCCC[C@H](C)Oc2ccc(NS(=O)(=O)c3ccc(F)cc3)cc2C1=O	x	13[16.7 µM]	x	x	x	x
Nc1ccn(C2OC(COC(=O)C34CC5CC(CC(C5)C3)C4)C(O)C2O)c(=O)n1 (stereo not drawn)	1	68*	2	-3	-4	x
COc1ccc(Oc2cc(Cl)nc(N)n2)cc1	-7	-6	0	-2	-3	5
COCC(=O)Nc1ccc2c(c1)[C@H]1C[C@H](CC(=O)NCc3ccccc3F)O[C@@H](CO)[C@H]1O2	x	-9[16.7 µM]	x	x	x	x
CO[C@@H]1CN(C)C(=O)c2cc(NS(=O)(=O)c3ccccc3)ccc2OC[C@@H](C)N(Cc2ccccn2)C[C@H]1C	x	13[16.7 µM]	x	x	x	x
COc1ccc(-c2nc(NC(=O)C3CCN(c4nc5ccccc5o4)CC3)sc2C)cc1	-25	67*	-2	x	-2	-2
C[C@@H]1CN([C@@H](C)CO)C(=O)Cc2cc(NC(=O)C3CCCCC3)ccc2O[C@H]1CN(C)S(=O)(=O)c1ccccc1	-7	63*	1	0	2	x
CC1(C)C2CCC1(C)C(OCCNCCOC(=O)Nc1ccccc1)C2 (stereo not drawn)	-9	69*	5	14*	-3	0
CS(=O)(=O)c1ccc(C(=O)OCC(=O)NC23CC4CC(CC(C4)C2)C3)cc1[N+](=O)[O-]	-10	-22	12*	5	-9	2
CO[C@@H]1CN(C)C(=O)c2cc(NC(=O)NC(C)C)ccc2OC[C@@H](C)NC[C@@H]1C	x	-5[16.7 µM]	x	x	x	x
CCc1ccc(-c2nnn(CCC(=O)OC)n2)cc1	23	65*	-16	4	-5	0
CCOc1ccc(NC2c3ccccc3C(=O)N2Cc2ccco2)cc1 (stereo not drawn)	15	74*	0	6	x	5
CCCC(=O)Nc1ccc2c(c1)C(=O)N(C)[C@H]1CC[C@@H](CC(=O)N3CCc4ccccc4C3)O[C@@H]1CO2	x	-12[16.7 µM]	x	x	x	x
CC(C)N1CCc2c(sc(NC(=O)c3ccc4ccccc4c3)c2C(N)=O)C1	-25	19	3	3	-10	2
Cc1ccc(C(=O)c2c(C)oc3c2C(=O)C(=O)c2ccccc2-3)cc1	-98	x	-6	1	x	10
COc1cccc2sc(=NC(=O)CS(=O)(=O)c3ccc(F)cc3)n(C)c12	-5	-4	1	6	1	3
C[C@@H]1CN([C@H](C)CO)S(=O)(=O)c2ccc(C#CC3CC3)cc2O[C@@H]1CN(C)C(=O)C1CCC1	x	20[16.7 µM]	x	x	x	x
Cc1ccc2[nH]c(=O)c(CN(CCc3ccccc3)C(c3nnnn3Cc3ccco3)C(C)C)cc2c1 (stereo not drawn)	-25	72*	3	-2	4	0
C[C@@H]1CCCCO[C@H](CN(C)C(=O)C2CCCCC2)[C@H](C)CN([C@H](C)CO)C(=O)c2cc(NC(=O)Nc3cccc4ccccc34)ccc2O1	x	8[16.7 µM]	x	x	x	x
Cc1ccc([N+](=O)[O-])cc1NC(=O)C(Sc1ccccc1)c1ccccc1 (stereo not drawn)	-2	67*	5	-2	-6	-2
Cc1ccc(S(=O)(=O)Nc2ccc3c(c2)C(=O)N([C@H](C)CO)C[C@H](C)[C@H](CN(C)C(=O)c2ccccc2)OCCCC[C@@H](C)O3)cc1	x	-11[16.7 µM]	x	x	x	x
COc1cc(/C=N/NC(=Nc2ccc(C)cc2)c2nc3ccccc3s2)ccc1O	91*	-220	-19	-1	-2	2
COc1ccc(N2CCN(CC(=O)Nc3ncc(C)s3)CC2)cc1	-12	-19	2	1	-3	3
COc1ccc(C(=O)Nc2ccc3c(c2)OC[C@@H](C)NC[C@@H](C)[C@H](OC)CN(C)C3=O)cc1	x	-9[16.7 µM]	x	x	x	x
CCOC(=O)C1=C(C)NC2=C(C(=O)c3ccccc32)C1c1cccc2ccccc12 (stereo not drawn)	-11	23	-1	6	-3	3
SMILES	NR2E3 ag-1	Env fusion inh	FXN GAA850 act	V-ATPase pH	GalR3 antagonist	NR2E3 ag-2
CCCCN(C=O)c1c(CC)nc2c(OCc3ccc(C(F)(F)F)cc3)cccn12	-5	-2	1	x	-8	x
Nc1cc(C(=O)OCC(=O)N2CCCC2=O)ccc1Cl	-9	66*	0	4	-2	0
CCCCn1c(NC(=O)c2ccc(F)cc2)c(C#N)c2nc3ccccc3nc21	x	x	x	x	x	22*
COc1ccccc1-c1cc(C(=O)Nc2c(C)n(C)n(-c3ccccc3)c2=O)no1	19	x	-2	0	-3	2
C[C@@H]1CN([C@@H](C)CO)C(=O)c2cccc(NS(=O)(=O)c3ccc(F)cc3)c2O[C@@H]1CN(C)Cc1ccc(-c2ccccc2)cc1	x	75*[16.7 µM]	x	x	x	x
CCOC(=O)/C=C/[C@H]1CC2(CCO1)SCCCS2	-67	69*	4	1	-1	-1
C[C@@H]1CN([C@@H](C)CO)S(=O)(=O)c2ccc(/C=C/c3ccccc3)cc2O[C@@H]1CN(C)C(=O)C1CC1	x	55*[16.7 µM]	x	x	x	x
CC(C)NC(=O)Nc1ccc2c(c1)C(=O)N([C@H](C)CO)C[C@H](C)[C@@H](CN(C)C(=O)Nc1ccc(F)cc1)OCCCC[C@@H](C)O2	x	1[16.7 µM]	x	x	x	x
COc1ccc(NC(=O)N(C)C[C@H]2Oc3ccc(NS(=O)(=O)c4ccc(C)cc4)cc3CC(=O)N([C@@H](C)CO)C[C@@H]2C)cc1	x	-9[16.7 µM]	x	x	x	x
O=C(NCC[C@@H]1CC[C@@H](NC(=O)C2CCOCC2)[C@@H](CO)O1)c1ccc(F)cc1	x	6[16.7 µM]	x	x	x	x
CCOC(=O)C1CCN(C(=O)c2ccc3c(c2)C(=O)N(c2ccccc2C)C3=O)CC1	-16	85*	1	2	-4	-1
NC(CCc1ccccc1)c1csc(Nc2ccccn2)n1 (stereo not drawn)	15	85*	7	x	-5	x
Cc1noc(C)c1NC(=O)N(C)C[C@@H]1OCCCC[C@@H](C)Oc2ccc(NC(=O)c3ccncc3)cc2C(=O)N([C@H](C)CO)C[C@H]1C	x	-9[16.7 µM]	x	x	x	x
O=C(C[C@@H]1C=C[C@@H](NC(=O)C2CCC2)[C@H](CO)O1)NC1CCC1	x	-22[16.7 µM]	x	x	x	x
COc1ccccc1-c1cc(NC=O)c2ncc(-c3cccc(C(C)=O)c3)n2c1	13	67*	-1	x	-5	x
C[C@H](CO)N1C[C@H](C)[C@@H](CN(C)CC2CC2)Oc2ccc(N(C)C)cc2CC1=O	x	0[16.7 µM]	x	x	x	x
C[C@@H]1CN([C@@H](C)CO)C(=O)c2cccc(NS(=O)(=O)c3cccs3)c2O[C@@H]1CN(C)Cc1ccc(C(F)(F)F)cc1	x	68*[16.7 µM]	x	x	x	x
O=C1[C@H](Cc2ccccc2)NCCCC[C@H](c2ccco2)N1Cc1ccccc1	4	74*	3	-7	-11	x
CCCCN(C)CCCNC(=O)c1cc(=O)[nH]c2ccc(S(=O)(=O)N3CCCCC3C)cc12 (stereo not drawn)	-10	60*	-1	0	-6	1
CCSc1nnc(N2C(=O)CC(c3ccsc3)C3=C2CC(C)(C)CC3=O)s1 (stereo not drawn)	-23	58*	2	-1	3	3
